Data as given in PMC7311271 (Nature chemical biology, 2020).
Each block holds one molecule with its values, some of them ahead of it.

Assays:
recombinant human G6PD = recombinant human G6PD (Homo sapiens, UniProt P11413); assay: G6PD diaphorase-coupled enzymatic assay; type: biochemical
Procedure, shortened: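 Recombinant human G6PD was expressed in E. coli with an N-terminal His6 tag, purified on Ni, thrombin-cleaved and size-excluded. Reactions started with 1 mM G6P at 30 °C, read each minute (ex 530/em 590 nm). RFU/min was normalised to no-compound wells, and IC50 came from a 4-parameter fit.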

[1] = test system: G6PD cellular activity in HepG2 cells; assay: 6-pg levels in HepG2 cells; type: cell-based, human
Procedure, shortened: (§1)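 Adherent HepG2 or HCT116 cells were grown to 80% confluency in 6-well plates, then given fresh medium containing the test compound over a dose range. They were incubated 2 h at 37 °C, 5% CO2. Metabolites were extracted ~30 min at −20 °C, scraped and centrifuged (15 min, 16,000 rpm, 4 °C). Supernatants were analysed by LC-MS for 6-pg, NADPH and NADP+ (n = 3).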

[2] = test system: G6PD cellular activity in HCT116-mPgd cells; assay: 6-pg levels in HCT116-mPgd cells; type: cell-based, human; conditions: dose response, compared with DHEA
[3] = test system: G6PD cellular activity in HCT116 cells; assay: NADPH active hydride 2H-labeling from [1-2H]-glucose in HCT116 cells; type: cell-based, human
Procedure, shortened: (§2)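 HCT116 cells were incubated 2 h at 37 °C, 5% CO2 in medium containing [1-2H]-glucose tracer plus increasing doses of the test compound. Read-out was 2H transfer to the NADPH active hydride or to free palmitic acid, measured by LC-MS; dose-response curves, n = 3.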

[4] = test system: G6PD cellular activity in HCT116 cells; assay: Free palmitic acid; type: cell-based, human; conditions: dose response
Procedure, shortened: as §2

HCT116 and HepG2 cells = assay: NADPH pools and NADP+/NADPH ratio in HCT116 and HepG2 cells; type: cell-based, human
Procedure, shortened: as §1

G6PD in HepG2 lysates = G6PD in HepG2 lysates (Homo sapiens, UniProt P11413); assay: Cellular thermal shift assay; type: binding; conditions: 50 μM, up to 56 °C
Chain of G6PD in HepG2 lysates (P11413 whole entry): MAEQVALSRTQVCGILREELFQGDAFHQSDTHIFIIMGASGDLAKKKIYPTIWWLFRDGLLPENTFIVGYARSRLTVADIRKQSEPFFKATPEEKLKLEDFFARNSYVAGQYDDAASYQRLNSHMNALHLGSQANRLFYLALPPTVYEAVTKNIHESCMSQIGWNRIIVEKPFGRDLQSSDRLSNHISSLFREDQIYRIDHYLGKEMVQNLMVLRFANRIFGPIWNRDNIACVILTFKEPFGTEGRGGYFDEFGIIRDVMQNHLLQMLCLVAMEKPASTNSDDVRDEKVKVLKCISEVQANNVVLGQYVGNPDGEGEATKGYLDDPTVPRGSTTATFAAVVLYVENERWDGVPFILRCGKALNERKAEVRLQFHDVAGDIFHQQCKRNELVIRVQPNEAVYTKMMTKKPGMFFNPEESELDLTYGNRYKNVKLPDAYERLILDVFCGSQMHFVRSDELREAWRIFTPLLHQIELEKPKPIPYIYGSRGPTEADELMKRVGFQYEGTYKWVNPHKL
Procedure, shortened: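 Lysates took test compound or DMSO for 30 min on ice, then were heated 3 min at 47, 50, 53 or 56 °C. After 3 min cooling at room temperature, insoluble material was spun out (17,000 g, 20 min). G6PD signal is expressed relative to the DMSO control.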

HCT116 cells [5] = assay: Colony formation; type: cell-based, human; conditions: increasing doses
T cell lineages = assay: LC-MS quantification of NADPH and NADP+ pools, T cell lineages; type: cell-based
Procedure, shortened: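 Suspension T cells (2×10^6 in 1 mL medium, 12-well plates) were incubated with the test compound. Metabolites were acid-extracted 5 min on ice and neutralised with NH4HCO3. After centrifugation (15 min, 16,000 rpm, 4 °C), supernatants were analysed for NADPH and NADP+ by LC-MS.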

[6] = test system: RBC = red blood cells (mouse); assay: LC-MS quantification of NADPH pools, RBCs; type: cell-based
Procedure, shortened: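 Mouse blood was collected by cardiac puncture into heparin. Serum and buffy coat were removed after a 500 rpm spin at 4 °C, and cells were washed three times in PBS and used immediately in RPMI. Red cells (2×10^6 in 1 mL, 12-well plates) were incubated with the test compound, acid-extracted, neutralised with NH4HCO3, and analysed for NADPH by LC-MS.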

[7] = test system: mouse bone-marrow derived macrophages; assay: LC-MS quantification of NADPH pools, macrophages; type: cell-based
neutrophils = assay: NADPH in neutrophils; type: cell-based
Procedure, shortened: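 Mouse neutrophils were enriched by negative selection from femur/tibia bone marrow of 8–12 week old mice. Cells were cultured in RPMI with 10% heat-inactivated FBS, 5 mM HEPES and 2 mM EDTA. Metabolites were extracted after 30 min of PMA stimulation and analysed for NADPH by LC-MS.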

[8] = test system: G6PD in active mouse CD8+ and CD4+ T cells; assay: NADPH labeling, NADPH, NADP+ and 6-pg levels in active T cells; type: cell-based
Procedure, shortened: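 Active CD8+ T cells (day 4–5 post-activation), including cells from G6PD-Tg mice and littermate controls, were treated 2 h with increasing test-compound doses, with a [1-2H]-glucose tracer for labeling. For reversibility, cells were pretreated 2 h, then moved to final media for 2 h. For absolute quantification, extracts were spiked with NADP+ or NADPH standards, and packed cell volume was taken as 1.5 µL per 2 × 10^6 cells. Analysis was by LC-MS, n = 3, two-tailed unpaired t-test.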

[9] = test system: oxPPP flux in active CD8+ T cells; assay: Absolute oxPPP flux by 14CO2 emission; type: cell-based, mouse; conditions: 10 μM, 4 h
Procedure, shortened: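 Active mouse CD8+ T cells were used at day 4 post plate-bound anti-CD3/anti-CD28 stimulation, cultured with IL-2. Three million cells were incubated 4 h in a sealed flask with 0.1% DMSO or 10 μM test compound. Released 14CO2 was trapped in 10 M KOH, the reaction was stopped with 1 M HCl, and radioactivity was counted by scintillation. Flux (fmol h-1 cell-1) was normalised to cell number, labeling time and tracer fraction; mean ± SD, n = 5.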

active CD8+ T cells [10] = assay: Fatty acid synthesis; type: cell-based, mouse; conditions: 2 h, [U-13C]glucose tracer
[11] = test system: active CD8+ and CD4+ T cells; assay: Intracellular ROS; type: cell-based, mouse; conditions: 2 h
Procedure, shortened: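 Active mouse T cells were incubated 2 h with increasing test-compound concentrations, then stained with CellROX Green and a viability dye and analysed by flow cytometry.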

[12] = test system: mouse naïve CD8+ T cells stimulated by CD3/CD28 + IL-2; assay: T cell activation markers; type: cell-based; conditions: increasing concentrations
Procedure, shortened: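 Naïve CD8+ T cells were isolated from mouse spleens as strained single-cell suspensions in PBS with 0.5% BSA and 2 mM EDTA. Cells were rested with IL-7 (50 U/mL) or stimulated 48 h on plate-bound anti-CD3 (10 µg/ml) plus anti-CD28 (5 µg/ml) in RPMI with 100 μM alanine and IL-2 (100 U/mL), with increasing test compound. Read-outs were Live/Dead Aqua viability, surface CD69 and CD25, and FSC-A size. Two independent experiments were run.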

CD8+ T cells [13] = assay: CD8+ T cell proliferation by Cell Trace Violet dilution; type: cell-based, mouse; conditions: day 4 post-activation
Procedure, shortened: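 Naïve CD8+ T cells were isolated from mouse spleen by magnetic bead selection and stained with CellTrace Violet. Cells were kept naïve with IL-7 or stimulated with anti-CD3/anti-CD28 + IL-2, in increasing test-compound concentrations. Cells were refed at days 2 and 3. At day 4, dye dilution was read by flow cytometry with propidium iodide as viability stain; 2 independent experiments.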

CD8+ T cells [14] = assay: CD8+ T cell viability; type: cell-based, mouse
CD4+ T cells = assay: CD4+ T cell proliferation by CFSE dilution; type: cell-based, mouse; conditions: day 3 post-activation
Procedure, shortened: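 In a Treg suppression set-up, mouse Tconv cells were labeled with CFSE and Treg cells with CellTrace Violet. Tconv cells were stimulated with irradiated antigen-presenting cells plus CD3ε mAb (1 µg/mL). After 72 h, proliferation was read by flow cytometry as dye dilution.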

active CD8+ T cells [15] = assay: Intracellular cytokines in active CD8+ T cells; type: cell-based, mouse; conditions: PMA + IO, increasing doses
Procedure, shortened: (§3)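 Mouse CD4+ or CD8+ T cells were activated 48 h with plate-bound anti-CD3 (10 µg/ml)/anti-CD28 (5 µg/ml), IL-2 (100 U/mL) and 100 μM alanine, then kept in IL-2 and used at day 4–5. Cells were restimulated 6 h with PMA (20 ng/ml) + ionomycin (1 ug/ml), GolgiStop and increasing test-compound concentrations. After Live/Dead Aqua, CD4/CD8a surface staining, fixation and permeabilisation, IFNγ, TNFα and IL-2 were read by flow cytometry.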

active CD4+ T cells = assay: Intracellular cytokines in active CD4+ T cells; type: cell-based, mouse; conditions: PMA + IO, increasing doses
Procedure, shortened: as §3

[16] = test system: CD4+ T cells (Foxp3+ iTreg); assay: Foxp3+ iTreg formation and proliferation; type: cell-based, mouse; conditions: CD3/CD28 stimulation in the presence of TGF-β
[17] = test system: bone marrow derived macrophages; assay: Intracellular cytokines and iNOS in bone marrow derived macrophages; type: cell-based, mouse
Procedure, shortened: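 Mouse bone-marrow progenitors from femur and tibia were matured in DMEM with 10% FBS and 20% L929-conditioned medium. Macrophages were stimulated 6 h with LPS (100 ng/mL) + IFNγ (20 ng/mL), with GolgiStop and increasing test-compound concentrations. Cells were stained with Live/Dead Aqua, fixed and permeabilised, and stained for TNFα, IL-6 and iNOS before flow cytometry; 2 independent experiments.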

mouse neutrophils = assay: Neutrophil oxidative burst assay; type: cell-based; conditions: PMA 100 nM, 50 μM
Procedure, shortened: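 Mouse bone-marrow neutrophils were plated at 2 × 10^5 cells/well in bicarbonate-free RPMI 1640 on Cell-Tak-coated wells, spun 200 × g for 1 min and rested 1 h at 37 °C. Test compound (50 µM) or vehicle was added just before the run. Oxidative burst was triggered with PMA (100 nM), and rotenone + antimycin A (0.5 µM each) were added at t = 20 min. OCR was measured by extracellular flux analysis; n = 6.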

human neutrophils = assay: Neutrophil oxidative burst assay; type: cell-based; conditions: PMA 100 nM, 50 μM
Procedure, shortened: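 Human neutrophils were plated at 5 × 10^4 cells/well in RPMI 1640 with 0.1% human serum albumin on Cell-Tak-coated wells, spun 200 × g for 1 min and rested 1 h at 37 °C. Test compound (50 µM) or vehicle was added just before the run. Burst was triggered with PMA (100 nM), and OCR was measured by extracellular flux analysis; n = 6.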

HCT116 cells [18] = assay: Metabolomics in wild-type and ΔG6PD HCT116 cells; type: cell-based, human; conditions: 50 μM, 2 h
Procedure, shortened: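 Adherent cells were grown to 80% confluency. Medium containing test compound was added, and cells were held at 37 °C in 5% CO2 for 2 h. Extraction was at −20 °C for ~30 min, after which wells were scraped and extracts centrifuged (16,000 rpm, 15 min, 4 °C). Supernatants were stored at −80 °C and analysed by LC-MS.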

CD8+ T cells [19] = assay: Untargeted metabolomics on CD8+ T cells; type: cell-based, mouse; conditions: active CD8+ T cells, 2 h
Procedure, shortened: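 Active mouse CD8+ T cells were treated 2 h with the test compound. Water-soluble metabolites were extracted and profiled by LC-MS; mean, n = 3. Metabolites with fold-change > 4 were flagged.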

Chain of recombinant human G6PD (P11413 28-515): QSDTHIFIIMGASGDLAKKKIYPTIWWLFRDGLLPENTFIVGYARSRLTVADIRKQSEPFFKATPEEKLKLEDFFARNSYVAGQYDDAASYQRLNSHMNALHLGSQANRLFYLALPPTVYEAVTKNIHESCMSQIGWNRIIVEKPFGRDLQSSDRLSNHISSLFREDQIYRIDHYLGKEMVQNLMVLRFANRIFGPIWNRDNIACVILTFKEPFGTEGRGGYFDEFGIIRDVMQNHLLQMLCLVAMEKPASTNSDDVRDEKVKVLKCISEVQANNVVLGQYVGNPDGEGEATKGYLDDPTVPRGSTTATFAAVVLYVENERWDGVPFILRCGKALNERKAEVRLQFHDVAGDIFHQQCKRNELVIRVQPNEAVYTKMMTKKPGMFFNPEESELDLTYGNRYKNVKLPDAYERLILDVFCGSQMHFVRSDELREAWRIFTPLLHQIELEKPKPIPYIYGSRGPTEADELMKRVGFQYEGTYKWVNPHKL

mode of binding to G6PD (recombinant human G6PD; in vitro dilution experiments and competition assays against both substrates): reversibly and non-competitively
IC50 ([1]; Homo sapiens, HepG2, read-out: IC50 for decrease in 6-pg levels): ~13 µM
thermal stabilization of G6PD (G6PD in HepG2 lysates): significant thermal stabilization
SMILES: N#Cc1cc(Nc2ncc3c(n2)CCCCC3=O)cs1 [G6PDi-1, 4-([5-oxo-6H,7H,8H,9H-cyclohepta[d]pyrimidin-2-yl]amino)thiophene-2-carbonitrile]
dose-dependent decrease in 6-pg levels ([1]; HepG2 cells, dose response): dose-dependent decrease
suppression of 6-pg levels [2]: much more effectively suppressed
dose-dependent decrease in 2H transfer to NADPH's active hydride ([3]; dose response): dose-dependent decrease
dose-dependent decrease in 2H transfer to C16:0 [4]: dose-dependent decrease
NADPH pools (HCT116 and HepG2 cells; HCT116 and HepG2 cells): largely unperturbed
NADP+/NADPH (HCT116 and HepG2 cells; HCT116 cells, dose response): dose-dependent increase
colony formation (HCT116 cells [5]): dose-dependent decrease
decrease in NADPH (T cell lineages): greater than 10 fold
sensitivity of NADPH pools [6]: fairly sensitive
effect on NADPH [7]: did not decrease
effect on NADPH (neutrophils): did impact NADPH
time to restoration of NADPH, NADP+ and 6-pg levels after removing the inhibitor ([8]; activated CD8+ T cells): ≤ 2 h
effect of G6PD overexpression on dose response of NADPH and NADP+ ([8]; active CD8+ T cells from G6PD-Tg mice vs littermate controls): markedly shifted the dose response
time to onset of effects on NADPH labeling and NADP+, NADPH and 6-pg levels ([8]; active CD8+ T cells, 50 μM): ≤ 10 min
NADPH and 6-pg levels ([8]; mouse CD8+ and CD4+ T cells day 4–5 post-activation): decreased
2H transfer from glucose to NADPH ([8]; mouse CD8+ and CD4+ T cells day 4–5 post-activation, 10 μM, [1-2H]-glucose): completely blocked
absolute oxPPP flux [9]: blocked
fatty acid synthesis (active CD8+ T cells [10]): nearly completely ablated
reactive oxygen species (ROS) [11]: elevated
upregulation of activation markers and activation-dependent increase in cell size [12]: did not alter
activation-dependent proliferation (CD8+ T cells [13]): minimal effect
viability (CD8+ T cells [14]): minimal effect
proliferation of CD4+ T cells (CD4+ T cells): minimal effect
IFNγ and TNF-α production (active CD8+ T cells [15]): blocked
IL-2 and TNF-α production (active CD4+ T cells): blocked
formation and proliferation of Foxp3+ cells [16]: unaffected
LPS-induced pro-inflammatory cytokine production or iNOS upregulation [17]: did not decrease
oxidative burst (oxygen consumption rate) (mouse neutrophils): decreased
oxidative burst (oxygen consumption rate) (human neutrophils): decreased
off-target metabolic effects (HCT116 cells [18]): some potential off-target effects on purine nucleosides
specificity of metabolic effects (CD8+ T cells [19]): clean on-target activity

in vitro activity against human G6PD (recombinant human G6PD): lacked any activity
SMILES: CN(c1cccc(C#N)c1)c1ncc2c(n1)CCCC2=O [G6PDi-neg-ctrl, 3-[methyl(5-oxo-5,6,7,8-tetrahydroquinazolin-2-yl)amino]benzonitrile]

in vitro activity against human G6PD (recombinant human G6PD): low micromolar
SMILES: Cc1cccc(Nc2ncc3c(n2)CCCC3=O)c1 [G6PDi-precursor, 2-[(3-methylphenyl)amino]-5,6,7,8-tetrahydroquinazolin-5-one]

SMILES: OC[C@H]1O[C@@H](Oc2cc(O)cc(/C=C/c3ccc(O)cc3)c2)[C@H](O)[C@@H](O)[C@@H]1O [polydatin, reference compound]
effect on 6-pg levels ([1]; HepG2 cells, 50 μM, 2 h): failed to decrease
effect on NADPH active hydride labeling ([3]; 50 μM, 2 h): failed to decrease
